Here are results for 12 molecules from ChEMBL document CHEMBL3352527, “Phosphorus-nitrogen compounds. Part 29. Syntheses, crystal structures, spectroscopic and stereogenic properties, electrochemical investigations, antituberculosis, antimicrobial and cytotoxic activities and DNA interactions of ansa-spiro-ansa cyclotetraphosphazenes” (2014).

In test [1] the test system is Escherichia coli. The experiment in a line: Antimicrobial activity against Escherichia coli ATCC 25922 after 18 hrs by agar well diffusion assay. It is filed as functional. In a few lines: (§1)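 Bacteria were grown to exponential phase in nutrient broth at 37 °C for 18 h and adjusted to 10^8 cfu/mL against McFarland density. The culture suspension was mixed into the medium and poured into plates with 6.0 mm wells. Each well received 50 of the compound solution in DMSO. Inhibition zone diameter was read in mm; the value is the mean of three experiments.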

In test [2] the test system is Bacillus spizizenii. The experiment in a line: Antimicrobial activity against Bacillus subtilis ATCC 6633 after 18 hrs by agar well diffusion assay. In kind it is functional. Put shortly: as §1
Background: A growth-free zone around the sample is the usual read-out of agar diffusion tests.

Test [3] concerns Bacillus cereus. The experiment in a line: Antimicrobial activity against Bacillus cereus NRRL-B-3711 after 18 hrs by agar well diffusion assay. In kind it is functional. Put shortly:
as §1

For test [4], the system named is MCF7. Nature of the test: Cytotoxicity against human MCF7 cells assessed as reduction in cell viability at 1 mg/ml after 24 hrs by MTT assay. In kind it is functional. In a few lines: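 Cells were exposed to compounds for 24 h, then to MTT for 4 h. Formazan was dissolved in DMSO and absorbance read at 540 nm. Relative viability (%) was determined, with cisplatin as positive control.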
(In general: Tetrazolium dyes change colour on reduction, which living cells bring about.)

Test [5] has as its system Bacillus spizizenii. Nature of the test: Antimicrobial activity against Bacillus subtilis ATCC 6633 at 2500 uM after 18 hrs by agar well diffusion assay. In kind it is functional. Particulars: ATCC 6633, 18 h, read-out: DIZ. Put shortly:
as §1

Test [6] deals with Escherichia coli. The experiment in a line: Binding affinity to Escherichia coli pBR322 plasmid DNA assessed as retardation of electrophoretic migration of supercoiled form I DNA at 312 to 5000 uM after 24 hrs by agarose gel electrophoresis. Put shortly: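 pBR322 plasmid DNA was incubated with the compounds at 37 °C for 24 h in the dark. Mixtures were run on a 1% agarose gel in TAE buffer (pH 8.0) for 3 h at 60 V. Mobility of supercoiled form I and nicked form II DNA was compared with untreated plasmid.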

For test [7], the system named is Candida albicans. The experiment in a line: Antimicrobial activity against Candida albicans ATCC 10231 at 50 ug after 18 hrs by agar well diffusion assay. It is filed as functional. Particulars: ATCC 10231, 18 h, read-out: DIZ.
The subject of test [8] is Candida tropicalis. The experiment in a line: Antimicrobial activity against Candida tropicalis ATCC 13803 at 50 ug after 18 hrs by agar well diffusion assay. It is filed as functional. Particulars: ATCC 13803, 18 h, read-out: DIZ.
Test [9] concerns Bacillus cereus. Nature of the test: Antimicrobial activity against Bacillus cereus NRRL-B-3711 at 10 ug after 18 hrs by agar well diffusion assay. In kind it is functional. Particulars: NRRL-B-3711, 18 h, read-out: DIZ. In a few lines:
(§2)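 Agar-well diffusion with ampicillin and chloramphenicol as reference antibacterials. Bacteria were grown to exponential phase in nutrient broth at 37 °C for 18 h and adjusted to 10^8 cfu/mL against McFarland density. The suspension was mixed into medium and poured into plates, and 6.0 mm wells were cut. After incubation, inhibition zone diameter was read in mm. Values are the mean of three experiments.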

Test [10] has as its system Bacillus spizizenii. The experiment in a line: Antimicrobial activity against Bacillus subtilis ATCC 6633 at 10 ug after 18 hrs by agar well diffusion assay. In kind it is functional. The settings on record: ATCC 6633, 18 h, read-out: DIZ. In a few lines: as §2
Test [11] deals with Staphylococcus aureus. The experiment in a line: Antimicrobial activity against Staphylococcus aureus ATCC 25923 at 10 ug after 18 hrs by agar well diffusion assay. In kind it is functional. The settings on record: ATCC 25923, 18 h, read-out: DIZ. Put shortly: as §2
Test [12] deals with Pseudomonas aeruginosa. Nature of the test: Antimicrobial activity against Pseudomonas aeruginosa ATCC 27853 at 10 ug after 18 hrs by agar well diffusion assay. In kind it is functional. The settings on record: ATCC 27853, 18 h, read-out: DIZ. Put shortly:
as §2

In test [13] the test system is Escherichia coli. Nature of the test: Antimicrobial activity against Escherichia coli ATCC 35218 at 10 ug after 18 hrs by agar well diffusion assay. It is filed as functional, organism-based.
The subject of test [14] is Escherichia coli. Nature of the test: Antimicrobial activity against Escherichia coli ATCC 25922 at 10 ug after 18 hrs by agar well diffusion assay. In kind it is functional. The settings on record: ATCC 25922, 18 h, read-out: DIZ. In a few lines: as §2
Test [15] concerns Staphylococcus aureus. Nature of the test: Antimicrobial activity against Staphylococcus aureus ATCC 25923 at 30 ug after 18 hrs by agar well diffusion assay. In kind it is functional. Particulars: ATCC 25923, 18 h, read-out: DIZ. Put shortly: as §2
In test [16] the test system is Pseudomonas aeruginosa. The experiment in a line: Antimicrobial activity against Pseudomonas aeruginosa ATCC 27853 at 30 ug after 18 hrs by agar well diffusion assay. It is filed as functional. The settings on record: ATCC 27853, 18 h, read-out: DIZ. Put shortly: as §2
Test [17] relates to Escherichia coli. The experiment in a line: Antimicrobial activity against Escherichia coli ATCC 35218 at 30 ug after 18 hrs by agar well diffusion assay. It is filed as functional. The settings on record: ATCC 35218, 18 h, read-out: DIZ. Put shortly: as §2
For test [18], the system named is Bacillus cereus. Nature of the test: Antimicrobial activity against Bacillus cereus NRRL-B-3711 at 30 ug after 18 hrs by agar well diffusion assay. It is filed as functional. The settings on record: NRRL-B-3711, 18 h, read-out: DIZ. Put shortly:
as §2

For test [19], the system named is Escherichia coli. Nature of the test: Antimicrobial activity against Escherichia coli ATCC 25922 at 30 ug after 18 hrs by agar well diffusion assay. It is filed as functional. The settings on record: ATCC 25922, 18 h, read-out: DIZ. Put shortly: as §2
The test system of test [20] is Bacillus spizizenii. The experiment in a line: Antimicrobial activity against Bacillus subtilis ATCC 6633 at 30 ug after 18 hrs by agar well diffusion assay. Particulars: ATCC 6633, 18 h, read-out: DIZ. In kind it is functional. In a few lines: as §2

Activity calls are given as the source filed them. The calls are words filed in the database; no cut-off is given here.

In the case of `C1CC2(CCN1)OCCO2`, the “diameter of the inhibition zone (DIZ)” value worked out at 11 mm in test [1], 12 mm in test [2] and 13 mm in test [3].

With `ClP12=NP34=N[P@](Cl)(=NP(N5CCCCC5)(N5CCCCC5)=N1)Oc1ccccc1CN3CCCN4Cc1ccccc1O2` (single isomer, unassigned), in [4], the Activity turned out to be 40%. The zone of inhibition at 2500 µM in test [5] was 9 mm. The outcome in test [6] was Active.

Regarding `Cl[P@@]12=NP34=N[P@](Cl)(=NP(N5CCCCC5)(N5CCCCC5)=N1)Oc1ccccc1CN3CCN4Cc1ccccc1O2` (mixture of isomers), in [4], the Activity was found to be 40%. Further, in test [6], the result was Active.

With `ClP12=NP34=N[P@](Cl)(=NP(N5CCC6(CC5)OCCO6)(N5CCC6(CC5)OCCO6)=N1)Oc1ccccc1CN3CCN4Cc1ccccc1O2` (single isomer, unassigned), the result in test [4] was inactive.

On to `ClP12=NP(N3CCC4(CC3)OCCO4)(N3CCC4(CC3)OCCO4)=N[P@@]3(Cl)=N[P@]4(=N1)N(CCN4Cc1ccccc1O3)Cc1ccccc1O2` (single isomer, unassigned), for which the result in test [4] was inactive.

`CC(=O)N1CCN(c2ccc(OCC3COC(Cn4ccnc4)(c4ccc(Cl)cc4Cl)O3)cc2)CC1` (stereo unspecified) [KETOCONAZOLE]: the zone of inhibition at 50 µg/disc is 30 mm in test [7] and 29 mm in test [8].

Consider `Cl[P@@]12=NP34=N[P@](Cl)(=NP(N5CCC6(CC5)OCCO6)(N5CCC6(CC5)OCCO6)=N1)Oc1ccccc1CN3CCCN4Cc1ccccc1O2` (mixture of isomers), for which the outcome in test [4] was inactive.

As for `C1CCNCC1` [PIPERIDINE], the “diameter of the inhibition zone (DIZ)” value in [1] worked out at 11 mm; in [3], 13 mm.

Turning to `ClP12=NP34=NP(Cl)(=NP(N5CCC6(CC5)OCCO6)(N5CCC6(CC5)OCCO6)=N1)Oc1ccccc1CN3CCCN4Cc1ccccc1O2` (single isomer, unassigned), in test [4], the outcome was inactive. Further, the zone of inhibition at 2500 µM in test [5] was found to be 7 mm.

Turning to `CC1(C)S[C@@H]2[C@H](NC(=O)[C@H](N)c3ccccc3)C(=O)N2[C@H]1C(=O)O` [AMPICILLIN], the zone of inhibition at 10 µg/disc in test [9] came to 10 mm; in [10], 30.3 mm; in [11], 35 mm; in [12] it was 28 mm; in test [14] it was 20.3 mm. In addition, in [13], the “diameter of the inhibition zone (DIZ)” value is “inactive”.

On to `O=C(N[C@H](CO)[C@H](O)c1ccc([N+](=O)[O-])cc1)C(Cl)Cl` [CHLORAMPHENICOL], for which the zone of inhibition at 30 µg/disc in test [15] worked out at 29.6 mm; in test [16], 21.9 mm; in [17] it was 10.5 mm; in test [18], 23.4 mm; in test [19], 26.6 mm; in test [20], 31 mm.

With `[K+].[K+].[O-]c1ccccc1CNCCCNCc1ccccc1[O-]`, the “diameter of the inhibition zone (DIZ)” value in test [1] was 10.3 mm; in test [3], 11 mm.
